hERG rescue = hERG rescue from dofetilide block, primary screen, cell-based, CHO-hERG, FluxOR thallium flux, dofetilide IC70. dofetilide IC70 present. activation (rescue from dofetilide block), less the hit threshold, % at 10 µM. 310,000 compounds, 0.51% hits;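 active means activation above the mean of controls blocked by dofetilide plus 5 SD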;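 further: thallium influx through hERG after potassium depolarization seen as dye fluorescence rise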
KCNK9 block = KCNK9 potassium channel inhibitors, primary screen, HEK293 cells, thallium flux. FluxOR thallium flux fluorescence; stronger effect = lower value. 310,000 compounds, 1.2% hits. Potassium channel subfamily K member 9 (Homo sapiens), Q9NPC2. AID 488922, 2010. B-score at 10 µM;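 active means ratio B-score over 3 SD below the library mean, with starting fluorescence within 5 SD of its mean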;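 further: negative B-score means less thallium flux so channel inhibition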
KCNQ1 act = potentiators or activators of KCNQ1 channel, primary screen, cell-based, thallium flux, high-throughput | Potassium voltage-gated channel subfamily KQT member 1 (Homo sapiens), P51787 | CHO-K1 KCNQ1, thallium flux FluxOR fluorescence; stronger effect = higher value | B-score at 10 µM | 310,000 compounds, 0.35% hits;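 active means fluorescence ratio B-score, a plate-corrected score, at least three library SD, with initial intensity B-score within 5 SD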
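Assay system: CHO-K1 cells stably expressing KCNQ1. Medium: assay buffer for compound exposure, DMSO matched across wells. Timing: 37 °C overnight plating, 90-min dark dye load, 20-min compound pretreatment. Signal: kinetic FluxOR fluorescence, 10 s baseline plus 110 s post-stimulus.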
KCNK3 inh = human KCNK3 channel inhibitors, primary screen, CHO cells, FluxOR thallium flux, B-score. Potassium channel subfamily K member 3 (Homo sapiens), O14649. FluxOR fluorescence; stronger effect = lower value. B-score at 10 µM. 340,000 compounds, 0.84% hits;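 active means B-score under library mean minus 4 SD, starting fluorescence ratio at most library mean plus 5 SD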;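 further: more negative B-score means stronger inhibition of thallium flux through KCNK3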
Target sequence (O14649 whole entry, looked up): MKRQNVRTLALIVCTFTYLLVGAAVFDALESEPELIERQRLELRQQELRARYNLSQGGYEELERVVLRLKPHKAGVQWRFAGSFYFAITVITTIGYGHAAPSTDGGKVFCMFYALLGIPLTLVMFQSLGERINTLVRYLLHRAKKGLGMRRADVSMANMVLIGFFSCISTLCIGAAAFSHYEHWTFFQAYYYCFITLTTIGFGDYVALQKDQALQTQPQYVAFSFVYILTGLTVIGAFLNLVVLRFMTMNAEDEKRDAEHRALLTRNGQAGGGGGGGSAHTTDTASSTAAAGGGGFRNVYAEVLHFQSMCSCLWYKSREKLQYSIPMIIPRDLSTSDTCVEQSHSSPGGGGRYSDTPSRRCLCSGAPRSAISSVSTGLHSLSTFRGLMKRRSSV
Kir21 inh = inhibitors of mouse Kir2.1 inward-rectifier potassium channel; HEK293-Kir2.1, FluxOR thallium flux fluorescence; stronger effect = lower value; 310,000 compounds, 0.85% hits; B-score at 10 µM; Inward rectifier potassium channel 2 (Mus musculus), P35561; AID 1672, 2009;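 active means fluorescence ratio B-score at or below minus 3 SD of library scores, with starting-brightness B-score within 2 SD, cut at about -4.2 in these data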;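 further: channel flux triggered by added potassium and thallium sulfate stimulus; B-score of peak minus minimum fluorescence over baseline after thallium stimulus; more negative B-score means stronger Kir2.1 block with less thallium influx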
KCNQ1 block = inhibitors of human KCNQ1 channel, primary screen, cell-based, thallium flux, high-throughput; B-score at 10 µM; AID 2642, 2010; CHO-K1 KCNQ1, FluxOR thallium flux fluorescence; stronger effect = higher value; Potassium voltage-gated channel subfamily KQT member 1 (Homo sapiens), P51787; 310,000 compounds, 1.3% hits;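 active means compounds whose thallium flux B-score, printed positive for inhibition, exceeds three library SD while starting fluorescence stays within three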;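 further: channel opened by potassium depolarization with thallium stimulus after 20 min compound exposure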
KCNQ1 inh valid = KCNQ1 potassium channel inhibitors, confirmation, cell-based, Tl flux, duplicate | shares compounds with KCNQ1 block | KCNQ1 cell line, FluxOR thallium flux fluorescence | inhibition, % at 10 µM | 1,600 compounds, 93% hits | AID 588353, 2011;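 active means primary screen active, with duplicate mean exceeding buffer control mean plus 3 SD of buffer wells, cut at about 28% in these data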;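 further: 0% = buffer control ratio and 100% = XE991 inhibitor control ratio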
CHO Tl flux = thallium flux effects in parental CHO cells, counter-screen for KCNQ1 inhibitor project, cell-based, Tl flux; 1,600 compounds, 21% hits; fluorescence ratio (Tl flux) at 10 µM; shares compounds with KCNQ1 block; AID 588366, 2011; parental CHO-K1, FluxOR thallium flux fluorescence ratio; stronger effect = lower value; zero means no signal rise above baseline;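 active means mean of duplicate thallium-flux fluorescence ratios in parental host cells more than 5 SD below the buffer control mean, cut at about 0.38 in these data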;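 further: ratio is peak minus minimum fluorescence divided by baseline fluorescence; actives read low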
KCNQ1 ephys val = KCNQ1 channel inhibitors, confirmation, orthogonal assay, cell-based, automated electrophysiology. 490 compounds, 20% hits. calls only at 10 µM. shares compounds with KCNQ1 block. KCNQ1-CHO cells, automated patch clamp current;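 active means KCNQ1 current drop exceeding 3 SD of negative control wells, seen in both duplicate runs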;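 further: steady state current during a 2 s step from -80 to +40 mV; negative values mean current inhibition and positive values mean potentiation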
KCNQ2 inh = KCNQ2 channel inhibition, selectivity assay for KCNQ1 inhibitor project, cell-based; AID 651746, 2012; shares compounds with KCNQ1 block; 1,600 compounds, 71% hits; inhibition, % at 10 µM; KCNQ2 cells, FluxOR thallium flux fluorescence;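 active means mean percent inhibition of the KCNQ2 thallium signal more than 5 SD above the buffer-only control wells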;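 further: KCNQ2 expressed in CHO cells; 0% = buffer control wells and 100% = XE-991 inhibitor control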
KCNQ1-KCNE1 inh = KCNQ1/KCNE1 channel inhibition, selectivity assay for KCNQ1 inhibitor project, CHO-K1 cells, thallium flux, FluxOR; shares compounds with KCNQ1 block; FluxOR thallium flux fluorescence; inhibition, % at 10 µM; 1,600 compounds, 77% hits; AID 652147, 2013;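 active means mean percent inhibition of duplicate wells above the buffer-only control mean plus 3 SD of those controls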;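 further: 0% = buffer only wells and 100% = XE-991 inhibitor control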
The depositor's hits bear a star. Hits are enriched below; roughly 3.7% of the tested compounds scored in any of these assays.

What do the screens show for `COC(=O)C1(NC(=O)CNC(=O)OCc2ccccc2)CCCC1`?
KCNK3 inh: inactive

How did O=C(Nc1ccc(C(=O)N2CCCCC2)cc1)C1CC1 do in these assays?
KCNK3 inh: inactive

How did CCOC(=O)c1ccc(N2CCN(c3ccccc3F)CC2)c(NC(=O)Nc2ccccc2)c1 do in these assays?
hERG rescue: -18.8; KCNK9 block: inactive; KCNQ1 act: inactive; KCNK3 inh: inactive; Kir21 inh: 0.07; KCNQ1 block: 6*; KCNQ1 inh valid: 118.5*; CHO Tl flux: 0.362*; KCNQ2 inh: 118.3%*; KCNQ1-KCNE1 inh: 138.0%*

Results for C[C@H](CO)N1C[C@H](C)[C@H](CN(C)S(=O)(=O)c2ccccc2)Oc2c(NS(C)(=O)=O)cccc2C1=O ?
KCNK3 inh: inactive

What do the screens show for `CCn1nc(C)cc1-c1nnc(SCC(=O)Nc2ccccc2)n1CCCOC`?
hERG rescue: -9.5; KCNK9 block: inactive; KCNQ1 act: inactive; KCNK3 inh: inactive; Kir21 inh: 0.2; KCNQ1 block: inactive

Results for C=CCOC1=CS(=O)(=O)N(Cc2ccc(Br)cc2)c2ccc(Br)cc21 ?
KCNK3 inh: inactive

What do the screens show for `COc1ccc(C(=O)C2CCCN(Cc3cccn3-c3ccccn3)C2)c(OC)c1` (stereo not given)?
hERG rescue: -10.2; KCNK9 block: inactive; KCNQ1 act: inactive; KCNK3 inh: inactive; Kir21 inh: -2.37; KCNQ1 block: 6*; KCNQ1 inh valid: 0.0; CHO Tl flux: 0.485; KCNQ2 inh: 60.3%*; KCNQ1-KCNE1 inh: inactive

What do the screens show for `Cc1cc(C(=O)CSc2nc3ccc(Cl)cc3[nH]2)c(C)n1CC1CCCO1` (stereo not given)?
hERG rescue: -17.0; KCNK9 block: inactive; KCNQ1 act: inactive; KCNK3 inh: inactive; Kir21 inh: -1.01; KCNQ1 block: 8*; KCNQ1 inh valid: 125.5*; CHO Tl flux: 0.467; KCNQ1 ephys val: inactive; KCNQ2 inh: 108.7%*; KCNQ1-KCNE1 inh: 121.0%*

From PubChem
